Data published in publication PMC3080100 (Chemical biology & drug design, 2011).
* marks the point of attachment. FITC = O=C1OC2(c3ccc(O)cc3Oc3cc(O)ccc32)c2ccc(NC(=S)*)cc21

Tests used:
Type in all cases: cell-based, mouse
EpH4 cells [1] = assay: Apoptosis scored as caspase-3 positive cells; conditions: mean ± SEM; for percentage of cells containing caspase-3 (apoptosis): 2 mM peptide; for percent apoptosis (caspase-3 positive cells): 200 μM peptide, 16 hours at 37°C
Outline: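 EpH4 monolayers were exposed for 16 h to test compound over a dose range and fixed in 2% PFA (15 min RT). Then 0.5% Triton X-100 for 5 min and 2% BSA for 1 h. Primary: rabbit anti-cleaved caspase-3 (1:100), ± rat anti-ZO-1 (1:50), 1 h. Secondary: Cy3/FITC (1:150), 45 min. Percent positive cells scored; mean ± SEM, n=3-6 wells; unpaired t-test versus untreated.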

claudin-4 = assay: Claudin-4 localization by immunofluorescence; conditions: EpH4 cells; for claudin-4 localization: 16 hours; for claudin-4 localization, time course: 400 μM, 16 hours at 4°C
EpH4 cells [2] = assay: TUNEL staining
Outline: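 EpH4 cells on chamber slides were exposed to 350 μM test compound or control peptide for 8, 16 or 24 h. Fixed in 2% PFA and permeabilised in 1% sodium citrate with 0.1% Triton X-100. TUNEL staining used a TMR-red in situ cell death kit per manufacturer. Mean ± SEM, n=3-6.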

caspase-8 [3] = assay: Active caspase-8, live-cell fluorescent indicator; conditions: EpH4 cells, 16 hours of peptide, indicator added during the last hour
Outline: (§1)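 EpH4 cells were grown 4-5 days on 8-well chamber slides to form tight junctions, then exposed to test compound or control peptide for 8, 16 or 24 h (DMSO <0.5% final). For the last 1 h, growth medium held 1X FLICA probe (sulforhodamine-DEVD-fmk for caspase-3/7; carboxyfluorescein-LETD-fmk for caspase-8). Optional 1 μM Hoechst 33342, 5 min 37°C; HBSS wash; 2% PFA, 15 min RT. Mean ± SEM, n=3-6.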

caspase-3 = assay: Active caspase-3; conditions: EpH4 cells
Outline: as §1

claudin-3 = assay: Claudin-3 localization by immunofluorescence; conditions: EpH4 cells, 16 hours, co-stained with ZO-1
Outline: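 EpH4 monolayers were exposed to peptide for 16 h, then fixed in 2% paraformaldehyde for 15 min at room temperature. Permeabilised with 0.5% Triton X-100 and blocked 1 h in 2% BSA. Stained 1 h with rabbit anti-claudin-3 (1:200) and rat anti-ZO-1 (1:50), then 45 min with fluorophore-conjugated donkey secondaries (1:150). Nuclei counterstained with DAPI; confocal z-stacks imaged.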

EpH4 cells [4] = assay: Live-cell binding/localization of FITC-labeled peptide at 4°C, EpH4; conditions: 400 μM, 1 hour at 4°C; for localization/binding of FITC-peptide at the plasma membrane: live imaging; for fluorescence intensity of FITC: washed in ice cold PBS, background subtracted, mean ± SEM, n=3 separate cultures, p=0.007
Outline: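 EpH4 cells were incubated 1 h at 4°C with 400 μM FITC-labelled test compound. Washed in ice-cold PBS and imaged live, without fixation. FITC intensity was measured after background subtraction. Mean ± SEM, n=3 separate cultures.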

3T3L1 cells [5] = assay: Active caspase-3 and -7, live-cell fluorescent indicator, 3T3L1 fibroblasts; conditions: 3T3L1 fibroblast cells, 400 μM, 1 hour at 4°C then up to 4 hours at 37°C
Outline: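 Live imaging of EpH4 or 3T3L1 cells (3T3L1 in DMEM/F12 with 10% bovine calf serum, split 1:8 every 2-3 days). Cells received 400 μM FITC-labelled test compound for 1 h at 4°C. Active caspase-3/7 indicator was then applied for 1 h at 4°C (time 0), or after 30 min, 2 h or 4 h at 37°C. PBS wash, then fluorescence imaging.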

caspase-8 [6] = assay: Active caspase-8 by antibody, time course after warming from 4°C to 37°C; conditions: EpH4 cells, 400 μM, 16 hours at 4°C, then 4 hr at 37°C
Outline: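 EpH4 cells grown 4–5 days on glass chamber slides to form tight junctions, in DMEM with 5% FBS and 10 mM Hepes. Exposed to 400 μM FITC-labelled D-form test peptide for 16 h at 4°C (final DMSO <0.5%). Then fixed (time 0) or moved to 37°C for 30 min, 2 h or 4 h. Fixed in 2% paraformaldehyde, permeabilised, BSA-blocked, immunostained for claudin-4 and active caspase-8, then imaged.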

3T3L1 cells [7] = assay: Live-cell binding/localization of FITC-labeled peptide at 4°C, 3T3L1; conditions: 3T3L1 fibroblast cells, 400 μM, 1 hour at 4°C, live imaging
Outline: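 3T3L1 fibroblasts grown in DMEM/F12 with 10% bovine calf serum and plated on glass chamber slides. Given 400 μM FITC-linked D-form test peptide for 1 h at 4°C. Then either 1 h with live caspase-3/7 FLICA indicator at 4°C (time 0), or 30 min, 2 h or 4 h at 37°C before 1 h with indicator. Washed in cold PBS and imaged live without fixation.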

## NH2-C-DFYNP-C-OH (disulfide) [peptide 1]
EpH4 cells [1]; 16 hours, n=3-6
  percentage of cells containing caspase-3 (apoptosis): 7.17 ± 1.24%
claudin-4; 400 μM peptide, anti-claudin-4
  claudin-4 localization: mis-localization
EpH4 cells [2]; 350 μM, 8, 16 or 24 hours
  TUNEL staining compared to control peptide treated cells: significantly increased
EpH4 cells [2]; 350 μM, tested at 8, 16 or 24 hours
  time of peak TUNEL staining: ~16 h
caspase-8 [3]
  cells with activated caspase-8 compared to control: significant number of cells
caspase-3; 16 hours of peptide, indicator added during the last hour
  cells with activated caspase-3 compared to control: significant number of cells

## Ac-C-DFYNP-C-amide (disulfide) [peptide 3]
EpH4 cells [1]; 16 hours, n=3-6
  percentage of cells containing caspase-3 (apoptosis): 7.96 ± 0.75%
EpH4 cells [1]; 16 hours, n=3-6, listed as L-peptide
  percentage of cells containing caspase-3 (apoptosis): about 7%

## Ac-C-DFYNP-C-OH (disulfide) [peptide 2]
EpH4 cells [1]; 16 hours, n=3-6
  percentage of cells containing caspase-3 (apoptosis): 9.22 ± 0.65%

## LYQY [reference compound]
claudin-4; 350 μM peptide, anti-claudin-4
  claudin-4 localization: no effect

## Ac-DFYNP-amide [linear D-peptide]
EpH4 cells [1]; n=3-6
  percent apoptosis (caspase-3 positive cells): 12.27±0.72%
claudin-4; linear D-peptide, co-stained with ZO-1
  claudin-4 localization: mis-localized
claudin-3; linear D-peptide
  claudin-3 localization: mis-localization away from tight junctions

## Ac-C-DFYNP-C-amide (disulfide) [disulfide-bridged D-peptide]
EpH4 cells [1]; n=3-6
  percent apoptosis (caspase-3 positive cells): 16.46 ± 0.51%
EpH4 cells [1]; 16 hours, n=3-6, listed as D-peptide
  percentage of cells containing caspase-3 (apoptosis): 100%

## {FITC}-DGYNP-NH2 [FITC-D(G)YNP]
EpH4 cells [4]
  localization/binding of FITC-peptide at the plasma membrane: binds poorly
  fluorescence intensity of FITC: 18.38±9.26

## {FITC}-DFYNP-NH2
EpH4 cells [1]; 800 μM peptide, 16 hours, n=3-6
  percent apoptosis (caspase-3 activation): 10.58±0.83%
claudin-4; then 30 min at 37°C
  claudin-4 localization, time course: significant amount of claudin-4 mis-localization
claudin-4; then 4 hr at 37°C
  claudin-4 localization, time course: significant claudin-4 mis-localization
claudin-4; 800 μM peptide
  claudin-4 localization: mis-localization of claudin-4 away from tight junctions
caspase-3; 400 μM, 1 hour at 4°C then 4 hours at 37°C
  caspase-3 and/or -7 activation, live cells: significantly increased
3T3L1 cells [5]
  caspase-3 and/or -7 activation, live cells: no caspase activation
caspase-8 [6]
  caspase-8 activation, time course: significant caspase-8 activation
EpH4 cells [4]
  localization/binding of FITC-peptide at the plasma membrane: localizes to the plasma membrane at the sites of cell junctions
  fluorescence intensity of FITC: 82.71±5.80
3T3L1 cells [7]
  localization/binding of FITC-peptide at the plasma membrane: does not, however, appear to bind to the plasma membranes

## Ac-DGYNP-amide [D(G)YNP]
EpH4 cells [1]; n=3-6
  percent apoptosis (caspase-3 positive cells): 1.46±0.53%
EpH4 cells [1]; 16 hours, n=3-6
  percentage of cells containing caspase-3 (apoptosis): 1.34±0.21%
claudin-4; 400 μM peptide, anti-claudin-4
  claudin-4 localization: not affected
claudin-3; 400 μM peptide
  claudin-3 localization: remained restricted to the tight junctions
